Measured values from ChEMBL document CHEMBL4049389, “Design, synthesis and biological evaluation of aminobenzyloxyarylamide derivatives as selective κ opioid receptor antagonists” (Eur J Med Chem, 2017).
pIC50, pKi: −log10 of the molar value. Calls of active or inactive are those of the source. No cut-off for these calls is given here.

Tests used:
[1] = target: T1, Mu-type opioid receptor (Homo sapiens, UniProt P35372); experiment: Displacement of [3H]DAMGO from recombinant human mu-opioid receptor expressed in CHO cell membranes at 1 X 10^-5 M after 60 mins by liquid scintillation counting method relative to control
Method in brief: (§1)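 Single-concentration radioligand displacement in membranes from CHO (κ, μ) or HEK293 (δ) cells expressing human receptors. Radioligands were [3H]-U69,593, [3H]-DAMGO and [3H]-DPDPE, incubated in Tris-HCl at 25 °C for 60 min, filtered and counted by scintillation. Read-out was percent inhibition of specific binding; assays were done in duplicate.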

[2] = target: T2, Delta-type opioid receptor (Homo sapiens, UniProt P41143); experiment: Displacement of [3H]DPDPE from recombinant human delta-opioid receptor expressed in HEK293 cell membranes at 1 X 10^-6 M after 60 mins by liquid scintillation counting method relative to control; method in brief: as §1
[3] = target: T3, Kappa-type opioid receptor (Homo sapiens, UniProt P41145); experiment: Displacement of [3H]U69593 from recombinant human kappa-opioid receptor expressed in CHO cell membranes at 1 X 10^-6 M after 60 mins by liquid scintillation counting method relative to control; method in brief: as §1
[4] = target: T1, Mu-type opioid receptor; experiment: Displacement of [3H]DAMGO from recombinant human mu-opioid receptor expressed in CHO cell membranes at 1 X 10^-6 M after 60 mins by liquid scintillation counting method relative to control; method in brief: as §1
[5] = target: T3, Kappa-type opioid receptor; experiment: Displacement of [3H]U69593 from recombinant human kappa-opioid receptor expressed in CHO cell membranes at 1 X 10^-5 M after 60 mins by liquid scintillation counting method relative to control; method in brief: as §1
[6] = target: T2, Delta-type opioid receptor; experiment: Displacement of [3H]DPDPE from recombinant human delta-opioid receptor expressed in HEK293 cell membranes at 1 X 10^-5 M after 60 mins by liquid scintillation counting method relative to control; method in brief: as §1
[7] = species: Homo sapiens; experiment: (§2) Selectivity ratio of IC50 for antagonist activity at recombinant human delta-opioid receptor expressed in HEK293 cell membranes assessed as inhibition of DPDPE-induced [35S]GTPgammaS binding to IC50 for antagonist activity at recombinant human kappa-opioid receptor expressed in CHO cell membranes assessed as inhibition of U69593-induced [35S]GTPgammaS binding
Method in brief: (§3)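 Membranes from CHO cells (κ, μ) or HEK293 cells (δ) expressing human opioid receptors. Assay buffer was 20 mM HEPES pH 7.4, 5 mM MgCl2, 100 mM NaCl, 1 mM EDTA, 1 mM DTT with GDP. GTP-γ-35S was 0.5 nM final. Agonist at ~80% max stimulation: U69,593 300 nM (κ), DAMGO (μ), DPDPE 30 nM (δ). Read by WGA SPA, 11-point curves, four-parameter fit; mean ± SEM of ≥3 experiments.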

[8] = species: Homo sapiens; experiment: Selectivity ratio of Ki for displacement of [3H]DAMGO from recombinant human mu-opioid receptor expressed in CHO cell membranes to Ki for displacement of [3H]U69593 from recombinant human kappa-opioid receptor expressed in CHO cell membranes
[9] = system: Mus musculus; experiment: Anxiolytic activity in ICR mouse assessed as increase in time spent on open arms at 30 mg/kg, ip administered 30 mins prior to test measured for 5 mins by elevated plus maze test; format: functional, organism-based
Method in brief: (§4)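 Male ICR mice (18–22 g), 10 per group, adapted ≥1 h. Dosed i.p. with saline vehicle 30 min pretest. Maze elevated 50 cm; each mouse started on the central platform facing an open arm. Entries and time in open and closed arms were video-tracked over 5 min, expressed as OE/(CE+OE) and OT/(OT+CT); mean ± SEM.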

[10] = system: Mus musculus; experiment: Anxiolytic activity in ICR mouse assessed as increase in number of open arm entries at 30 mg/kg, ip administered 30 mins prior to test measured for 5 mins by elevated plus maze test; format: functional, organism-based; method in brief: as §4
[11] = target: T1, Mu-type opioid receptor; experiment: Antagonist activity at recombinant human mu-opioid receptor expressed in CHO cell membranes assessed as inhibition of DAMGO-induced [35S]GTPgammaS binding after 4 hrs by microbeta scintillation counting method; format: functional; method in brief: as §3
[12] = species: Homo sapiens; experiment: Selectivity ratio of Ki for displacement of [3H]DPDPE from recombinant human delta-opioid receptor expressed in HEK293 cell membranes to Ki for displacement of [3H]U69593 from recombinant human kappa-opioid receptor expressed in CHO cell membranes
[13] = target: T2, Delta-type opioid receptor; experiment: Displacement of [3H]DPDPE from recombinant human delta-opioid receptor expressed in HEK293 cell membranes after 60 mins by liquid scintillation counting method
[14] = target: T2, Delta-type opioid receptor; experiment: Antagonist activity at recombinant human delta-opioid receptor expressed in HEK293 cell membranes assessed as inhibition of DPDPE-induced [35S]GTPgammaS binding after 2 hrs by microbeta scintillation counting method; format: functional; method in brief: as §3
[15] = species: Homo sapiens; experiment: as §2, with “mu-opioid” for “delta-opioid”, “CHO” for “HEK293”, “DAMGO-induced” for “DPDPE-induced”; method in brief: as §3
[16] = target: T3, Kappa-type opioid receptor; experiment: Antagonist activity at recombinant human kappa-opioid receptor expressed in CHO cell membranes assessed as inhibition of U69593-induced [35S]GTPgammaS binding after 4 hrs by microbeta scintillation counting method; format: functional; method in brief: as §3
[17] = target: T1, Mu-type opioid receptor; experiment: Displacement of [3H]DAMGO from recombinant human mu-opioid receptor expressed in CHO cell membranes after 60 mins by liquid scintillation counting method
[18] = target: T3, Kappa-type opioid receptor; experiment: Displacement of [3H]U69593 from recombinant human kappa-opioid receptor expressed in CHO cell membranes after 60 mins by liquid scintillation counting method
[19] = system: Mus musculus; experiment: Antidepressant-like activity in ICR mouse assessed as decrease in immobility time at 30 mg/kg, ip administered 30 mins prior to test measured for last 4 mins of 6 mins observation by forced swim test; format: functional, organism-based
Method in brief: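 Male ICR mice (20–25 g), 10 per group, adapted ≥15 min before testing. Dosed i.p. with saline vehicle 30 min pretest. Each mouse was placed in a cylinder 10 cm wide with water 6 cm deep at 25 °C for 6 min. Immobility was scored over the last 4 min; mean ± SEM.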

T1 sequence (P35372 whole entry): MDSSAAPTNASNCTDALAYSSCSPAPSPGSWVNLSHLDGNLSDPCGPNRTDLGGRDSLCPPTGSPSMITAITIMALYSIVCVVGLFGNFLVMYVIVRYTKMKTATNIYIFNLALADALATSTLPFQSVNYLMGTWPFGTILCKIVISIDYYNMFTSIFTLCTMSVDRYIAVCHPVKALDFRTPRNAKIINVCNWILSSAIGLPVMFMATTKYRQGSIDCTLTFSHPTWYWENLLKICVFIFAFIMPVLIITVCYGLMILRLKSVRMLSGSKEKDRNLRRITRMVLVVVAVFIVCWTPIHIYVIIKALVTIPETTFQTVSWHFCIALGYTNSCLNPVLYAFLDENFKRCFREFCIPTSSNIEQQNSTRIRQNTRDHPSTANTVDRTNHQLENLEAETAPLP
T2 sequence (P41143 whole entry): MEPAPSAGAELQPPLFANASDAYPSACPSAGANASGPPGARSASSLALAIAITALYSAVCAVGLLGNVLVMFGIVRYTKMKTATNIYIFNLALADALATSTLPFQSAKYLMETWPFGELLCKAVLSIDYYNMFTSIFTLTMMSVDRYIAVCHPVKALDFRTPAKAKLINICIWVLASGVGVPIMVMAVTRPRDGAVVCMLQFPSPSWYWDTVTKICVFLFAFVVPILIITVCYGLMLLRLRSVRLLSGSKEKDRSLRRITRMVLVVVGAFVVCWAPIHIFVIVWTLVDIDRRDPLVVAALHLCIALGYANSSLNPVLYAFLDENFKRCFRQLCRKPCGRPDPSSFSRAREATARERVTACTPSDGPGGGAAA
T3 sequence (P41145 whole entry): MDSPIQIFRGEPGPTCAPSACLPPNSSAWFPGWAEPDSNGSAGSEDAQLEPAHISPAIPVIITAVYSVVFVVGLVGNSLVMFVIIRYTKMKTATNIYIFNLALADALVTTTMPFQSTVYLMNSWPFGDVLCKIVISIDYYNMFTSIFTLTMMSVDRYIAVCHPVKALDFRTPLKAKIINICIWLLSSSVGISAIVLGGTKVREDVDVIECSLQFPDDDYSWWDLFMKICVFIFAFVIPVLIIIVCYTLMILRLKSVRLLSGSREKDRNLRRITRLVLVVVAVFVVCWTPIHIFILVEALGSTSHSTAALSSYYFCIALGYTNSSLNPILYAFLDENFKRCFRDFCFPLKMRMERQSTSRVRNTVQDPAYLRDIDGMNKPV

Row | SMILES | inhibition [1] [%] | inhibition [2] [%] | inhibition [3] [%] | inhibition [4] [%] | inhibition [5] [%] | inhibition [6] [%] | Ratio IC50 [7] | Ratio Ki [8] | Activity [9] | Activity [10] | pIC50 [11] | Ratio Ki [12] | pKi [13] | pIC50 [14] | Ratio IC50 [15] | pIC50 [16] | pKi [17] | pKi [18] | Activity [19]
1 | NC(=O)c1ccc(Oc2ccc(CN3CCCC3c3cccc(Cl)c3)cc2)c2ccccc12 (centres undefined) | 0 | 0 | 31.4 | 0 | 64.1 | 0 |  |  |  |  |  |  |  |  |  |  |  |  | 
2 | NC(=O)c1ccc(Oc2ccc(CN3CCCC3c3ccc(F)cc3)cc2)c2ccccc12 (centres undefined) | 0 | 0 | 13.8 | 0 | 39 | 0 |  |  |  |  |  |  |  |  |  |  |  |  | 
3 | Cc1cc(C)cc(C2CCCN2Cc2ccc(Oc3ccc(C(N)=O)c4ccccc34)cc2)c1 (centres undefined) | 0 | 0 | 12.2 | 0 | 23.7 | 0 |  |  |  |  |  |  |  |  |  |  |  |  | 
4 | Cc1cc(C)cc(C2CCCN2Cc2ccc(Oc3ccc(C(N)=O)cc3F)c(Cl)c2)c1 (centres undefined) | 94.2 | 54.1 | 98.5 | 51.4 | 100 | 92.4 | 1.7 | 14 | Active | Active | 6.84 | 12.2 | 6.72 | 7.80 | 15.5 | 8.03 | 6.66 | 7.80 | Active
5 | Cc1cc(C)cc(C2CCCN2Cc2ccc(Oc3ccc(C(N)=O)cc3F)cc2)c1 (racemic) | 93.6 | 45.5 | 97 | 56.1 | 100 | 87.2 | 14.3 | 7.6 | Active | Active | 7.65 | 7.6 | 7.04 | 7.02 | 3.4 | 8.18 | 7.04 | 7.92 | Active
6 | Cc1cc(C)cc(C2CCCN2Cc2ccc(Oc3ccc(C(N)=O)cc3)c(F)c2)c1 (centres undefined) | 95.3 | 45.5 | 98.8 | 71 | 100 | 97.1 |  | 2.13 |  |  |  | 9 | 6.57 |  |  |  | 7.20 | 7.53 | Active
7 | Cc1cc(C)cc(C2CCCN2Cc2ccc(Oc3ccc(C(N)=O)cc3F)c(F)c2)c1 (centres undefined) | 96.8 | 37.4 | 95.8 | 73.4 | 98.7 | 89.2 |  | 0.65 |  |  |  | 10.1 | 6.37 |  |  |  | 7.55 | 7.37 | 
